Test results taken from article PMC10762718 (RSC Advances, 2024).

Key:
Type in all cases: cell-based
[1] = MTT cell viability assay, normal MCF-10A cells; settings: human, MCF-10A normal mammary epithelial cells
Method in brief: (§1)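 Normal mammary epithelial MCF-10A cells were exposed to test compound at 25, 50 and 100 μM for 72 h. Cells were then given MTT after medium removal, 3 h at 37 °C in CO2. Formazan was dissolved in DMSO and absorbance read at 595 nm. Viability is expressed as percent of untreated control cells.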

[2] = system: normal mammary epithelial MCF-10A cells; assay: MTT cell viability assay, normal MCF-10A cells; settings: tested at 25, 50 and 100 μM
Method in brief: as §1

[3] = system: MCF-7 breast cancer cells; assay: MTT cell viability assay, MCF-7; settings: Homo sapiens; for inhibition at 25 µM: MCF7; for IC50: MCF7, 72 h, read-out: IC50 against MCF-7 breast cancer cells line; for viability at 1 µM / viability at 10 µM / viability at 25 µM: MCF7, read-out: Cell viability (%) ±SD
Method in brief: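 After medium removal, MTT was added for 3 h at 37 °C in CO2, formazan dissolved in DMSO and absorbance read at 595 nm. Viability is relative to untreated cells, triplicates, n = 3, ±SD. IC50 comes from plotting percent viability against concentration.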

[4] = system: MDA-MB-453 cells; assay: MTT cell viability assay, MDA-MB-453; settings: for viability at 1 µM / viability at 10 µM / viability at 25 µM: Homo sapiens, MDA-MB-453, read-out: Cell viability (%) ±SD; for IC50 against MDA-MB-453 cells: tested at 1, 10 and 25 μM
Method in brief: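 MDA-MB-453 (HER2-positive) cells were exposed to test compound at 1, 10 and 25 μM for 72 h. After medium removal, MTT was added for 3 h at 37 °C in CO2. Formazan was dissolved in DMSO and absorbance read at 595 nm. Percent viable cells are relative to untreated control cells.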

[5] = system: MDA-MB-231 (human breast cancer) cells; assay: MTT cell viability assay, MDA-MB-231; settings: for inhibition at 25 µM: MDA-MB-231; for viability at 10 µM / viability at 25 µM / viability at 50 µM: MDA-MB-231, 72 h, read-out: Cell viability (%) ±SD
Method in brief: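 MDA-MB-231 cells were grown as a monolayer in DMEM with 10% heat-inactivated FBS and 1% penicillin-streptomycin at 37 °C in humidified CO2, subcultured every third day with trypsin-EDTA, and used before passage 8. Cells were exposed 72 h to 10, 25 and 50 μM. Medium was removed, MTT added for 3 h at 37 °C, formazan dissolved in DMSO and read at 595 nm. Viability is relative to untreated control, triplicates, ±SD. IC50 comes from the viability-versus-concentration plot.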

SMILES	viability at 72 h, 25 µM [1] [%]	viability at 72 h, 50 µM [1] [%]	viability at 72 h, 100 µM [1] [%]	growth inhibitory activity against normal breast epithelial cell (MCF-10A) [2]	inhibition at 25 µM [3] [%]	IC50 [3] [µM]	viability at 1 µM [3] [%]	viability at 10 µM [3] [%]	viability at 25 µM [3] [%]	viability at 1 µM [4] [%]	viability at 10 µM [4] [%]	viability at 25 µM [4] [%]	IC50 against MDA-MB-453 cells [4]	inhibition at 25 µM [5] [%]	viability at 10 µM [5] [%]	viability at 25 µM [5] [%]	viability at 50 µM [5] [%]
CC(=O)OC[C@@H]1O[C@H](n2cc(Cn3ccc4nc(-c5ccc(C(F)(F)F)cc5)cc(=O)n43)nn2)[C@@H](OC(C)=O)[C@H](OC(C)=O)[C@@H]1OC(C)=O (stereo in doubt) [Compound 36, (2S,3R,4R,5S,6S)-2-(Acetoxymethyl)-6-(4-((7-oxo-5-(4-(trifluoromethyl)phenyl)pyrazolo[1,5-a]pyrimidin-1(7H)-yl)methyl)-1H-1,2,3-triazol-1-yl)tetrahydro-2H-pyran-3,4,5-triyl triacetate]	88.6 ± 1.5	86.1 ± 2.8	84.2 ± 3	none of these compounds did have any growth inhibitory activity	~50	4.93	52.3 ± 3.1	32.4 ± 0.9	28.1 ± 4.4	91.5 ± 4.6	82.9 ± 1.2	63.8 ± 1.7	did not reach up to IC50 value	~50	70.4 ± 5.36	46.1 ± 3.32	41.2 ± 1.26
COc1ccc(-c2cc(=O)n3c(ccn3Cc3cn([C@H]4O[C@H](COC(C)=O)[C@@H](OC(C)=O)[C@H](OC(C)=O)[C@@H]4OC(C)=O)nn3)n2)cc1 [Compound 41, (2R,3R,4S,5S,6S)-2-(Acetoxymethyl)-6-(4-((5-(4-methoxyphenyl)-7-oxopyrazolo[1,5-a]pyrimidin-1(7H)-yl)methyl)-1H-1,2,3-triazol-1-yl)tetrahydro-2H-pyran-3,4,5-triyl triacetate]	89.8 ± 2.8	84.2 ± 5.8	83 ± 1.5	none of these compounds did have any growth inhibitory activity	~50	21.8	72.8 ± 4.2	58.2 ± 3.8	48.1 ± 3.5	96.4 ± 4.8	77.4 ± 5.4	95.1 ± 35.7	did not reach up to IC50 value	~50	66.7 ± 8.21	54.3 ± 6.12	44.2 ± 4.11
